How the values were obtained:
[1] = folding enthalpy; higher = less favourable; fluorescence melt of hairpins on a sequencing array, two-state fit; details: sodium 0.088 M
Summary of the method: (§1)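 With Cy3 and quencher oligos annealed, library hairpins on a sequenced MiSeq flow cell were imaged for Cy3 fluorescence in 50 mM Na-HEPES pH 8.0, 25 mM NaCl, in 2.5 °C steps up to 60 °C. Melting temperature and folding enthalpy were derived from bootstrapped two-state fits of signals normalised to pre-quench Cy3 and to control constructs. Four replicates were combined by inverse variance, with fitted temperatures raised by 9.35 °C to match UV melts.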

[2] = melting temperature; fluorescence melt of hairpins on a sequencing array, two-state fit, raised by 9.35 °C to match UV melts; details: sodium 0.088 M
Summary of the method: as §1

Row | Sequence | folding enthalpy [1] | Tm [2]
1 | GTAGAGGGAAACCTCTAC (((((((....))))))) | -54.2 kcal/mol | 55.8 °C
2 | GCCCTTGAAAAAGGGC ((((((....)))))) | -36 kcal/mol | 68 °C
3 | GTCATCGAAAGATGAGAC ((((((....)))..))) | -13.7 kcal/mol | 40.7 °C
4 | GGTACGGGAAACTGTACC (((((.(....).))))) | -34.3 kcal/mol | 50.9 °C
5 | GGTTGAGGAAACTCAACC (((((((....))))))) | -40.1 kcal/mol | 60.7 °C
6 | GATCTGGGAAACTAGATC (((((.(....).))))) | -32.2 kcal/mol | 42.4 °C
7 | GCGTTAGCGAAAGCTCGC (((..(((....)))))) | -12.5 kcal/mol | 44.2 °C
8 | GTCTGCGAAAGCACTGAC ((((((....)))..))) | -15.1 kcal/mol | 36.3 °C
9 | CGCGGACAACTCCGCG ((((((....)))))) | -31.9 kcal/mol | 64.9 °C
10 | GCCCAGCGAAAGCAGAGC ((.(.((....)).).)) | -10.9 kcal/mol | 41.2 °C
11 | GAGTACGGAAACGTATTC ((.((((....)))).)) | -24.4 kcal/mol | 41.6 °C
12 | GCTGCGGGAAACCGCAAC (.(((((....))))).) | -11.4 kcal/mol | 45.9 °C
13 | GGCATGGGAAACCATGTC (.(((((....))))).) | -26.6 kcal/mol | 52.5 °C
14 | GGGGTCGGAAACGGCCCC ((((.((....)).)))) | -31.7 kcal/mol | 67.9 °C
15 | GGAAACCGAAAGGTTCC (((.(((....)))))) | -18.8 kcal/mol | 51.9 °C
16 | GATCTATTGATAGATC ((((((....)))))) | -28.8 kcal/mol | 44.7 °C
17 | GATCATATTGATGATC ((((((....)))))) | -31.9 kcal/mol | 47.3 °C
18 | GACTATGGAAACGTAGTC (((((.(....).))))) | -32.4 kcal/mol | 42 °C
19 | GTCGGTGGAAACATCGGC (.((.((....)).)).) | -26.2 kcal/mol | 44.4 °C
20 | GATCGAAACTTCGATC ((((((....)))))) | -33.9 kcal/mol | 53.5 °C
21 | GTGCGTGGAAACACGTAC ((.((((....)))).)) | -32.8 kcal/mol | 56.1 °C
22 | GAAATCGGAAACGACTTC (((.(((....))).))) | -24.8 kcal/mol | 32.4 °C
23 | GCTATTCGAAAGAAAGC (((.(((....)))))) | -20.1 kcal/mol | 32.1 °C

Row | Sequence | folding enthalpy [1] | Tm [2]
24 | GTGTTGTCGAAAGACCAC (((..(((....)))))) | -21.6 kcal/mol | 42.4 °C
25 | GCGTAGCGAAAGCATCGC (((..((....))..))) | -15.4 kcal/mol | 55.1 °C
26 | GCATGTCGAAAGACCTGC (((.(((....))).))) | -37.4 kcal/mol | 50.6 °C
27 | GGCGATTCGAAAGAAGCC (((..(((....)))))) | -23.2 kcal/mol | 46.4 °C
28 | GATCGCACCGGCGATC ((((((....)))))) | -33.7 kcal/mol | 68.3 °C
29 | GTGCCGGGAAACCGGCGC (.(((((....))))).) | -18.2 kcal/mol | 67.3 °C
30 | GATCATGACATGATC ((((((...)))))) | -40.3 kcal/mol | 49.7 °C
31 | GATCAATTCGTTGATC ((((((....)))))) | -37.8 kcal/mol | 48.6 °C
32 | GATCTTACGTAAGATC ((((((....)))))) | -63 kcal/mol | 48.3 °C
33 | GGTTTGCCGAAAGGCACC (((..(((....)))))) | -8.06 kcal/mol | 30.7 °C
34 | GCTCTGCGAAAGCGAAGC (((..((....))..))) | -13.6 kcal/mol | 40.8 °C
35 | GATCCCTTGAGGGATC ((((((....)))))) | -42.9 kcal/mol | 62.4 °C
36 | GGGTGTGGAAACACACTC (.(((((....))))).) | -23.5 kcal/mol | 55.4 °C
37 | GGATAGGGAAACCTATCC (((((((....))))))) | -47.9 kcal/mol | 56.8 °C
38 | GGTTGTGGAAACATAACC ((((.((....)).)))) | -37 kcal/mol | 45.9 °C
39 | GATCGCGAAAGCGTCATC ((((((....)))..))) | -7.57 kcal/mol | 33.8 °C
40 | GTCCCTGGAAACAGGAAC ((.((((....)))).)) | -21.6 kcal/mol | 36.1 °C
41 | GTAACCGGAAACGATTAC ((((.((....)).)))) | -25.3 kcal/mol | 36.4 °C
42 | GTATACCCGAAAGGGTAC (((..(((....)))))) | -8.81 kcal/mol | 32.4 °C
43 | GATCTCGGTGAGATC ((((((...)))))) | -12.9 kcal/mol | 55.9 °C
44 | GTAGACGGAAACGTTTGC (.(.(((....))).).) | -16.7 kcal/mol | 29.6 °C
45 | GTTCTGACGAAAGTCAAC (((..(((....)))))) | -8.85 kcal/mol | 25.2 °C
46 | GGGGGAGGAAACTTCCCC ((((.((....)).)))) | -47.8 kcal/mol | 54.4 °C

Row | Sequence | folding enthalpy [1] | Tm [2]
47 | GCCGTAGGAAACTACGAC (.(((((....))))).) | -18.5 kcal/mol | 40.8 °C
48 | GTTAGCGGAAACGCTAGC (.(((((....))))).) | -16.1 kcal/mol | 49.3 °C
49 | GCAAGGCGAAAGCGTTGC ((((.((....)).)))) | -33.1 kcal/mol | 67.2 °C
50 | GCTGGGCGAAAGCAAAGC (((..((....))..))) | -20.9 kcal/mol | 54.1 °C
51 | GATCACCACCGTGATC ((((((....)))))) | -37.3 kcal/mol | 55.5 °C
52 | GGGAATCGAAAGATACCC (((.(((....))).))) | -30.1 kcal/mol | 49.6 °C
53 | GATGACCCGAAAGGGATC (((..(((....)))))) | -11.7 kcal/mol | 33.2 °C
54 | GCAATCGAAAGATCTGC ((((((....))).))) | -18 kcal/mol | 35.2 °C
55 | GAATATGGAAACATATCC (.(((((....))))).) | -13.6 kcal/mol | 24.6 °C
56 | GGGTACGAAAGTAGACCC ((((((....)))..))) | -19.2 kcal/mol | 46.2 °C
57 | GATCACTTGTGTGATC ((((((....)))))) | -40.4 kcal/mol | 56.1 °C
58 | GGCCTCGAAAGAGGAGCC ((((((....)))..))) | -14.5 kcal/mol | 47.2 °C
59 | GGCTGTGGAAACGTAGCC ((((..(....)..)))) | -29.9 kcal/mol | 48.9 °C
60 | GATCCCGCGGGGGATC ((((((....)))))) | -31 kcal/mol | 59.9 °C
61 | CGCGGAAAACTCCGCG ((((((....)))))) | -38.9 kcal/mol | 62 °C
62 | GTCACACGAAAGTGGAC (((.(((....)))))) | -18.7 kcal/mol | 48.6 °C
63 | GCGTACGTACGC ((((....)))) | -29.9 kcal/mol | 55.3 °C
64 | GTGGCCGAAAGGCCTCAC ((((((....)))..))) | -7.49 kcal/mol | 40.4 °C
65 | GTGCACGAAAGTGAGCAC ((((((....)))..))) | -32.4 kcal/mol | 51.6 °C
66 | GCTGGTGGAAACACCAAC (.(((((....))))).) | -14.4 kcal/mol | 41.3 °C
67 | GTGAGACGAAAGTCCCAC (((.(((....))).))) | -27.3 kcal/mol | 50.4 °C
68 | GCGTCTTCGAAAGAACGC (((..(((....)))))) | -26 kcal/mol | 46.6 °C
69 | GGGAGGTCGAAAGACCCC (((..(((....)))))) | -14.4 kcal/mol | 54.5 °C

— the array DNA melting data of Ke et al. (doi:10.1101/2024.01.08.574731)
